Reference: ChEMBL document CHEMBL2157924, “Cyclobutane derivatives as novel nonpeptidic small molecule agonists of glucagon-like peptide-1 receptor” (J Med Chem, 2012)

What was measured:
[1] = biological target: T1, Glucagon-like peptide 1 receptor (Rattus norvegicus, UniProt P32301); assay: Inhibition of [125I]GLP1 (7-36) amide binding to rat GLP1R expressed in HEK293 cells; assay type: cell-based
T1 sequence (P32301 whole entry): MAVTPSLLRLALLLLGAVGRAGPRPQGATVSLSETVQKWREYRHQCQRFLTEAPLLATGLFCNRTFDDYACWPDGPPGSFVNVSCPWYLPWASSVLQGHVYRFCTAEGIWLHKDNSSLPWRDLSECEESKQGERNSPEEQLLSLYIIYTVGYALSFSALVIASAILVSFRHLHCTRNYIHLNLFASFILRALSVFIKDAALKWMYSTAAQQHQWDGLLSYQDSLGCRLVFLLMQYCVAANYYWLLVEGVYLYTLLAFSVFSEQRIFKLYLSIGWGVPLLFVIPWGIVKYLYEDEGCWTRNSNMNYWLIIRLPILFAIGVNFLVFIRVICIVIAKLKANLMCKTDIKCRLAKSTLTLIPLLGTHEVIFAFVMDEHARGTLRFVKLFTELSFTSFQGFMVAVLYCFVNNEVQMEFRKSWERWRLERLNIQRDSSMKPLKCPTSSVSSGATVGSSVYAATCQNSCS
How it was run: (§1)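 Membranes (17 μg protein) from HEK293 cells stably expressing rat GLP-1R were preincubated 5 h at 4 °C with FlashBlue beads (150 μg). Then 40 pM [125I]GLP-1(7−36) amide or [125I]Exendin(9−39) was added with aprotinin 2 μg/mL, leupeptin 100 μM and test compound at varied concentrations. Incubated overnight at 4 °C, then bound radioactivity counted. Mean ± SEM of two independent experiments.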

[2] = biological target: T1, Glucagon-like peptide 1 receptor; assay: Agonist activity at rat GLP1R expressed in HEK293 cells assessed as stimulation of cAMP levels incubated for 6 hrs by multiple response element/cAMP response element (MRE/CRE)-driven reporter gene assay; assay type: functional, cell-based
How it was run: (§2)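 Stable HEK293 line co-expressing rat GLP-1R (pCMV-Tag2B) and a luciferase reporter with 3× MRE plus 1× CRE, seeded at 40000 cells/well and cultured overnight. Compounds in DMSO or GLP-1(7−37) were added for 6 h, then cells were lysed and luciferase read (Steady-Glo). The 10 nM GLP-1 maximum was taken as 100%. Mean ± SEM of two independent experiments; some values come from a single run.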

[3] = biological target: T2, Glucagon-like peptide 1 receptor (Rattus norvegicus) (UniProt P32301); assay: Agonist activity at rat GLP1R expressed in HEK293 cells assessed as stimulation of cAMP levels incubated for 6 hrs by multiple response element/cAMP response element (MRE/CRE)-driven reporter gene assay relative to 10 nM GLP1; assay type: functional, cell-based; how it was run: as §2
T2 sequence (whole entry): T1 sequence (P32301 whole entry)

[4] = biological target: T2, Glucagon-like peptide 1 receptor (Rattus norvegicus); assay: Inhibition of [125I]GLP1 (7-36) amide binding to rat GLP1R expressed in HEK293 cells relative to untreated control; assay type: cell-based; set-up: concentration or dose not given beside the values; conditions: concentration not given here; how it was run: as §1
[5] = biological target: T2, Glucagon-like peptide 1 receptor (Rattus norvegicus); assay: Inhibition of [125I]Exendin (9-39) binding to rat GLP1R expressed in HEK293 cells; assay type: cell-based; set-up: concentration or dose not given beside the values; conditions: concentration not given here; how it was run: as §1

Row | Compound | IC50 [1] | EC50 [2] | Efficacy [3] | inhibition [4] | inhibition [5]
1 | COc1cc([C@H]2[C@](NC(=O)c3ccc(NC(=O)OC(C)(C)C)cc3)(C(=O)O)[C@@H](c3ccc(OC(=O)C45CC6CC(CC(C6)C4)C5)c(OC)c3)[C@]2(NC(=O)c2ccc(NC(=O)OC(C)(C)C)cc2)C(=O)O)ccc1OC(=O)C12CC3CC(CC(C3)C1)C2 | 3.6 µM | 2150 nM | 86% | 75.8% | 63.5%
2 | CNC(=S)Nc1ccc(C(=O)N[C@]2(C(=O)O)[C@H](c3ccc(OC(=O)c4cccs4)c(OC)c3)[C@@](NC(=O)c3ccc(NC(=S)NC)cc3)(C(=O)O)[C@@H]2c2ccc(OC(=O)c3cccs3)c(OC)c2)cc1 | 1.4 µM | 9120 nM | 68% | 72.7% | 70.1%
3 | COc1cc([C@H]2[C@](NC(=O)c3ccc(NC(=O)OC(C)(C)C)cc3)(C(=O)O)[C@@H](c3ccc(OCc4ccc(F)cc4)c(OC)c3)[C@]2(NC(=O)c2ccc(NC(=O)OC(C)(C)C)cc2)C(=O)O)ccc1OCc1ccc(F)cc1 | > 20 µM | > 20000 nM | < 15% | < 15% | < 15%
4 | CCCOc1ccc([C@H]2[C@](NC(=O)c3ccc(NC(=O)OC(C)(C)C)cc3)(C(=O)O)[C@@H](c3ccc(OCCC)cc3)[C@]2(NC(=O)c2ccc(NC(=O)OC(C)(C)C)cc2)C(=O)O)cc1 | > 20 µM | > 20000 nM | < 15% | < 15% | < 15%
5 | COc1cc([C@H]2[C@](NC(=O)c3ccc(NC(=O)C(C)C)cc3)(C(=O)O)[C@@H](c3ccc(OC(=O)C4CCC4)c(OC)c3)[C@]2(NC(=O)c2ccc(NC(=O)C(C)C)cc2)C(=O)O)ccc1OC(=O)C1CCC1 | 9.6 µM | 15800 nM | 50.7% | 47.9% | 36.8%
6 | CC(C)(C)OC(=O)Nc1ccc(C(=O)N[C@]2(C(=O)O)[C@H](c3ccccc3)[C@@](NC(=O)c3ccc(NC(=O)OC(C)(C)C)cc3)(C(=O)O)[C@@H]2c2ccccc2)cc1 | > 20 µM | > 20000 nM | < 15% | < 15% | < 15%
7 | COc1cc([C@H]2C[C@]2(NC(=O)c2ccc(NC(=O)OC(C)(C)C)cc2)C(=O)O)ccc1OC(=O)c1cccs1 | > 20 µM | > 20000 nM | < 15% | < 15% | < 15%
8 | CCOc1cc([C@H]2[C@](NC(=O)c3ccc(NC(=O)OC(C)(C)C)cc3)(C(=O)O)[C@@H](c3ccc(OC(=O)c4cccs4)c(OCC)c3)[C@]2(NC(=O)c2ccc(NC(=O)OC(C)(C)C)cc2)C(=O)O)ccc1OC(=O)c1cccs1 | 3.1 µM | 326 nM | 85.6% | 50.2% | < 15%
9 | COc1cc([C@H]2[C@](NC(=O)c3ccc(NC(=O)OC(C)(C)C)cc3)(C(=O)O)[C@@H](c3ccc(OC(=O)C(C)C)c(OC)c3)[C@]2(NC(=O)c2ccc(NC(=O)OC(C)(C)C)cc2)C(=O)O)ccc1OC(=O)C(C)C | 7.5 µM | 1380 nM | 65% | 47.2% | 34.8%
10 | CCC(=O)Nc1ccc(C(=O)N[C@]2(C(=O)O)[C@H](c3ccc(OC(=O)c4cccs4)c(OC)c3)[C@@](NC(=O)c3ccc(NC(=O)CC)cc3)(C(=O)O)[C@@H]2c2ccc(OC(=O)c3cccs3)c(OC)c2)cc1 | 4.9 µM | 696 nM | 48.4% | 75.2% | 36.1%
11 | COc1cc([C@H]2[C@](NC(=O)c3ccc(NC(=O)C4CC4)cc3)(C(=O)O)[C@@H](c3ccc(OC(=O)c4cccs4)c(OC)c3)[C@]2(NC(=O)c2ccc(NC(=O)C3CC3)cc2)C(=O)O)ccc1OC(=O)c1cccs1 | 1.2 µM | 148 nM | 84.2% | 86.4% | 67.8%
12 | COc1cc([C@H]2[C@](NC(=O)c3ccc(NC(=O)CCl)cc3)(C(=O)O)[C@@H](c3ccc(OC(=O)c4cccs4)c(OC)c3)[C@]2(NC(=O)c2ccc(NC(=O)CCl)cc2)C(=O)O)ccc1OC(=O)c1cccs1 | 8.5 µM | 3800 nM | 58% | 43.8% | 32.9%
13 | COc1cc([C@H]2[C@](NC(=O)c3ccc(NC(=O)OC(C)(C)C)cc3)(C(N)=O)[C@@H](c3ccc(OC(=O)c4cccs4)c(OC)c3)[C@]2(NC(=O)c2ccc(NC(=O)OC(C)(C)C)cc2)C(N)=O)ccc1OC(=O)c1cccs1 | > 20 µM | > 20000 nM | < 15% | < 15% | < 15%
14 | CCOC(=O)CNC(=O)Nc1ccc(C(=O)N[C@]2(C(=O)O)[C@H](c3ccc(OC(=O)c4cccs4)c(OC)c3)[C@@](NC(=O)c3ccc(NC(=O)NCC(=O)OCC)cc3)(C(=O)O)[C@@H]2c2ccc(OC(=O)c3cccs3)c(OC)c2)cc1 | 4.3 µM | 4500 nM | 33.7% | 43.8% | 37.9%
15 | COc1cc([C@H]2[C@](NC(=O)c3ccc(NC(=S)Nc4cccc5ccccc45)cc3)(C(=O)O)[C@@H](c3ccc(OC(=O)c4cccs4)c(OC)c3)[C@]2(NC(=O)c2ccc(NC(=S)Nc3cccc4ccccc34)cc2)C(=O)O)ccc1OC(=O)c1cccs1 | 3 µM | 2120 nM | 29.8% | 57.4% | 52.3%

Further lines, results first:

Row | IC50 [1] | EC50 [2] | Efficacy [3] | inhibition [4] | inhibition [5] | Compound
16 | 0.5 µM | 1110 nM | 60.8% | 47.6% | 33.4% | COc1cc([C@H]2[C@](NC(=O)c3ccc(NC(=O)C(C)(C)C)cc3)(C(=O)O)[C@@H](c3ccc(OC(=O)c4cccs4)c(OC)c3)[C@]2(NC(=O)c2ccc(NC(=O)C(C)(C)C)cc2)C(=O)O)ccc1OC(=O)c1cccs1
17 | 1.2 µM | 749 nM | 87.5% | 53.6% | 45.6% | COc1cc([C@H]2[C@](NC(=O)c3ccc(NC(=O)C4CCC4)cc3)(C(=O)O)[C@@H](c3ccc(OC(=O)c4cccs4)c(OC)c3)[C@]2(NC(=O)c2ccc(NC(=O)C3CCC3)cc2)C(=O)O)ccc1OC(=O)c1cccs1
18 | 3.6 µM | > 20000 nM | < 15% | 64.7% | 55.9% | COc1cc([C@H]2[C@](NC(=O)c3ccc(NC(=O)OC(C)(C)C)cc3)(C(=O)O)[C@@H](c3ccc(OC(=O)c4cccs4)c(OC)c3)[C@@]2(NC(=O)c2ccc(NC(=O)OC(C)(C)C)cc2)C(=O)O)ccc1OC(=O)c1cccs1
19 | > 20 µM | > 20000 nM | < 15% | < 15% | < 15% | COc1cc([C@H]2[C@](NC(=O)c3ccc(NC(=O)OC(C)(C)C)cc3)(C(=O)O)[C@@H](c3ccc(OC(=O)C4CCCCC4)c(OC)c3)[C@]2(NC(=O)c2ccc(NC(=O)OC(C)(C)C)cc2)C(=O)O)ccc1OC(=O)C1CCCCC1
20 | 7.5 µM | 3330 nM | 86% | 65.1% | 53.8% | CCCC(=O)Oc1ccc([C@H]2[C@](NC(=O)c3ccc(NC(=O)OC(C)(C)C)cc3)(C(=O)O)[C@@H](c3ccc(OC(=O)CCC)c(OC)c3)[C@]2(NC(=O)c2ccc(NC(=O)OC(C)(C)C)cc2)C(=O)O)cc1OC
21 | 0.3 µM | 657 nM | 35.9% | 39.3% | 37.9% | COc1cc([C@H]2[C@](NC(=O)c3ccc(NC(=O)C4CCCC4)cc3)(C(=O)O)[C@@H](c3ccc(OC(=O)c4cccs4)c(OC)c3)[C@@]2(NC(=O)c2ccc(NC(=O)C3CCCC3)cc2)C(=O)O)ccc1OC(=O)c1cccs1
22 | 17.5 µM | 19100 nM | 67% | 40.1% | 29.4% | COc1cc([C@H]2[C@](NC(=O)c3ccc(NC(=O)OC(C)(C)C)cc3)(C(=O)O)[C@@H](c3ccc(OC(=O)c4ccc(C)s4)c(OC)c3)[C@]2(NC(=O)c2ccc(NC(=O)OC(C)(C)C)cc2)C(=O)O)ccc1OC(=O)c1ccc(C)s1
23 | 2.7 µM | 2500 nM | 91% | 86% | 68.3% | CCC(=O)Oc1ccc([C@H]2[C@](NC(=O)c3ccc(NC(=O)OC(C)(C)C)cc3)(C(=O)O)[C@@H](c3ccc(OC(=O)CC)c(OC)c3)[C@]2(NC(=O)c2ccc(NC(=O)OC(C)(C)C)cc2)C(=O)O)cc1OC
24 | > 20 µM | > 20000 nM | < 15% | < 15% | < 15% | CC(C)(C)OC(=O)Nc1ccc(C(=O)N[C@]2(C(=O)O)[C@H](c3cccc(OCc4ccccc4)c3)[C@@](NC(=O)c3ccc(NC(=O)OC(C)(C)C)cc3)(C(=O)O)[C@@H]2c2cccc(OCc3ccccc3)c2)cc1
